Common to all, as to details: Glycine max
Substrate in data set [1]: O=c1c(O)c(-c2ccc(O)c(O)c2)oc2cc(O)cc(O)c12
Description: (§1) Activity at soybean LOX-1 using linoleic acid as substrate at 100 uM preincubated for 5 mins followed by substrate addition by Michaelis-Menten plot analysis. The method, boiled down: (§2)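 Soybean LOX-1 (supplied lyophilized) kinetic assay. Enzyme pre-incubated with inhibitor 5 min, then linoleic acid added. Conversion to the cis,trans-hydroperoxide followed at 234 nm at 30 °C with continuous soft shaking. Readings every 30 s for 10 min; rate taken as the 0–3 min slope. Three inhibitor concentrations tested against three substrate concentrations. Inhibition type assigned by nonlinear Michaelis–Menten fitting and Lineweaver–Burk plots. At least four experiments, each in triplicate.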

Substrate in data set [2]: O=c1cc(-c2ccc(O)cc2)oc2cc(O)cc(O)c12
Described as §1. The method, boiled down: as §2

Substrate in data set [3]: O=c1cc(-c2cccc(O)c2)oc2cc(O)cc(O)c12
The data set is described as §1. The method, boiled down: as §2

Substrate in data set [4]: O=c1cc(-c2ccc(O)c(O)c2)oc2cc(O)cc(O)c12
Description: (§3) Activity at soybean LOX-1 using linoleic acid as substrate at 50 uM preincubated for 5 mins followed by substrate addition by Michaelis-Menten plot analysis. Put shortly:
as §2

Substrate in data set [5]: O=c1cc(-c2ccc(O)c(O)c2)oc2cccc(O)c12
Described as §3. The method, boiled down:
as §2

Substrate in data set [6]: O=c1cc(-c2ccc(O)cc2)oc2cccc(O)c12
Described as §3. The method, boiled down: as §2

Substrate in data set [7]: O=c1cc(-c2cccc(O)c2)oc2cc(O)cc(O)c12
The data set is described as §3. The method, boiled down:
as §2

Substrate in data set [8]: O=c1c(O)c(-c2ccc(O)c(O)c2)oc2cc(O)cc(O)c12
Description: (§4) Activity at soybean LOX-1 using linoleic acid as substrate at 25 uM preincubated for 5 mins followed by substrate addition by Michaelis-Menten plot analysis. The method, boiled down:
as §2

Substrate in data set [9]: O=c1cc(-c2ccc(O)c(O)c2)oc2cc(O)ccc12
The description is as §4. The method, boiled down: as §2

Substrate in data set [10]: O=c1cc(-c2ccc(O)c(O)c2)oc2cccc(O)c12
Described as §4. Put shortly:
as §2

Substrate in data set [11]: O=c1cc(-c2ccc(O)c(O)c2)oc2ccccc12
The data set is described as §4. The method, boiled down:
as §2

Substrate in data set [12]: O=c1cc(-c2ccc(O)cc2)oc2cc(O)cc(O)c12
Described as §4. Put shortly:
as §2

Substrate in data set [13]: O=c1cc(-c2ccccc2)oc2cc(O)cc(O)c12
The description is as §4. The method, boiled down:
as §2

Substrate in data set [14]: O=c1cc(-c2ccc(O)c(O)c2)oc2cc(O)cc(O)c12
Kind of data set: (§5) Activity at soybean LOX-1 using linoleic acid as substrate at 10 uM preincubated for 5 mins followed by substrate addition by Michaelis-Menten plot analysis. Put shortly:
as §2

Substrate in data set [15]: O=c1cc(-c2ccc(O)c(O)c2)oc2cc(O)ccc12
The data set is described as §5. The method, boiled down: as §2

Substrate in data set [16]: O=c1cc(-c2ccc(O)c(O)c2)oc2ccccc12
The description is as §5. Put shortly: as §2

Substrate in data set [17]: O=c1cc(-c2ccc(O)cc2)oc2cccc(O)c12
Described as §5. Put shortly: as §2

Substrate in data set [18]: O=c1cc(-c2ccccc2)oc2cc(O)cc(O)c12
Described as §5. The method, boiled down: as §2

B1: Seed linoleate 13S-lipoxygenase-1 (Glycine max), P08170 (protein)
chain: MFSAGHKIKGTVVLMPKNELEVNPDGSAVDNLNAFLGRSVSLQLISATKADAHGKGKVGKDTFLEGINTSLPTLGAGESAFNIHFEWDGSMGIPGAFYIKNYMQVEFFLKSLTLEAISNQGTIRFVCNSWVYNTKLYKSVRIFFANHTYVPSETPAPLVSYREEELKSLRGNGTGERKEYDRIYDYDVYNDLGNPDKSEKLARPVLGGSSTFPYPRRGRTGRGPTVTDPNTEKQGEVFYVPRDENLGHLKSKDALEIGTKSLSQIVQPAFESAFDLKSTPIEFHSFQDVHDLYEGGIKLPRDVISTIIPLPVIKELYRTDGQHILKFPQPHVVQVSQSAWMTDEEFAREMIAGVNPCVIRGLEEFPPKSNLDPAIYGDQSSKITADSLDLDGYTMDEALGSRRLFMLDYHDIFMPYVRQINQLNSAKTYATRTILFLREDGTLKPVAIELSLPHSAGDLSAAVSQVVLPAKEGVESTIWLLAKAYVIVNDSCYHQLMSHWLNTHAAMEPFVIATHRHLSVLHPIYKLLTPHYRNNMNINALARQSLINANGIIETTFLPSKYSVEMSSAVYKNWVFTDQALPADLIKRGVAIKDPSTPHGVRLLIEDYPYAADGLEIWAAIKTWVQEYVPLYYARDDDVKNDSELQHWWKEAVEKGHGDLKDKPWWPKLQTLEDLVEVCLIIIWIASALHAAVNFGQYPYGGLIMNRPTASRRLLPEKGTPEYEEMINNHEKAYLRTITSKLPTLISLSVIEILSTHASDEVYLGQRDNPHWTSDSKALQAFQKFGNKLKEIEEKLVRRNNDPSLQGNRLGPVQLPYTLLYPSSEEGLTFRGIPNSISI
A word on the Km: it is the substrate concentration at which the rate is half of its maximum. Consider B1, for which the Km was determined as 100 µM in [1]; 191 µM in data set [2]; 111 µM in data set [3]; 148 µM in data set [4]; 46.4 µM in data set [5]; 61.3 µM in [6]. In addition, the Km in [7] was found to be 145 µM; in data set [8] it was 129 µM; in [9], 190 µM; in data set [10] it was 104 µM; in [11] it was 191 µM; in data set [12], 191 µM. Moreover, the Km in data set [13] was determined as 55 µM; in data set [14], 190 µM; in [15] it was 97.4 µM; in data set [16], 137 µM; in data set [17], 105 µM; in data set [18], 71 µM. For the same protein, the Vmax came to 0.006 µM in data set [1], 0.009 µM in data set [4], 0.008 µM in data set [8] and 0.012 µM in data set [14].

Values taken from ChEMBL document CHEMBL3102734, “Inhibition of LOX by flavonoids: a structure-activity relationship study” (Eur J Med Chem, 2014).
